Reference: ChEMBL document CHEMBL3108694, “Development of novel dual binders as potent, selective, and orally bioavailable tankyrase inhibitors” (J Med Chem, 2013)
In brackets after ≈: the same amount, converted by molar mass.

What was measured:
[1] = AUC (0 to infinity) in CD-1 mouse at 30 mg/kg, po; format: ADME, organism-based; parameters: time infinity, dose 30 mg/kg, route oral; details: plasma
Procedure, shortened: (§1)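 Male CD-1 mice given a single oral dose of 30 mg/kg. Vehicle was 10% Pluronic F68, 30% HPBCD and 60% water, pH adjusted to 10.0 with NaOH for most compounds or to 2.5 with methanesulfonic acid for one. Mean plasma PK parameters were reported.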

[2] = Cmax in CD-1 mouse at 30 mg/kg, po; format: ADME, organism-based; parameters: dose 30 mg/kg, route oral; details: in vivo; procedure, shortened: as §1
[3] = Tmax in CD-1 mouse at 30 mg/kg, po; format: ADME, organism-based; parameters: dose 30 mg/kg, route oral; details: in vivo; procedure, shortened: as §1
[4] = Inhibition of TNKS in human DLD1 cells expressing APC mutant assessed as inhibition of super-Topflash reporter gene transcription after 40 to 48 hrs by dual-glo luciferase reporter gene assay; format: cell-based; details: DLD-1
Procedure, shortened: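 DLD-1 cells carried an 8× TCF-driven firefly luciferase and an EF1a-driven Renilla luciferase, and were seeded at 10 000/well in RPMI with 10% FBS without antibiotics. A 10-point, 3-fold dilution series starting at 10 μM was applied for 40–48 h at 37 °C. Firefly and Renilla activities were read with Dual-Glo reagents.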

Mus musculus [5] = assay: Ex vivo inhibition of TNKS in tumor of athymic nude mouse xenografted with human DLD1 cells assessed as inhibition of super-Topflash reporter gene transcription at 10 mg/kg, po qd administered for 3 days measured 24 hrs post last dose by dual-glo luciferase reporter gene assay relative to control; format: functional; details: DLD-1
Procedure, shortened: (§2)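 Athymic nude mice carried subcutaneous DLD-1 tumors engineered with a Wnt-responsive STF firefly luciferase and a constitutive Renilla luciferase. At about 250 mm³, mice were randomized (n = 4 per group) and dosed orally once daily for 3 days at 10 or 50 mg/kg, or with vehicle. Tumor axin2 was measured by MSD immunoassay. STF was read by Dual-Glo, firefly normalized to Renilla. Plasma was taken for exposure.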

[6] = Fraction unbound in mouse plasma at 5 uM after 5 hrs by equilibrium dialysis method; format: ADME, cell-free
Procedure, shortened: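 Mouse plasma was spiked to a final 5 μM and equilibrium-dialyzed against plasma water (ultrafiltrate) for 5 h at 37 °C in a CO2 incubator, using a rapid equilibrium dialysis device. Fraction unbound was determined in duplicate.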

Plasma = assay: Unbound plasma concentration in athymic nude mouse xenografted with human DLD1 cells at 50 mg/kg, po qd administered for 3 days measured 24 hrs post last dose; format: ADME, organism-based, DLD-1; parameters: dose 50 mg/kg, route oral; details: in vivo; procedure, shortened: as §2
[7] = (§3) Inhibition of TNKS in human SW480 cells assessed as degradation of total pool of beta-catenin after 40 to 48 hrs; format: cell-based
Procedure, shortened: (§4)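 SW480 cells were seeded at 10 000/well in MEMα with 10% HI FBS, GlutaMAX, pyruvate and 10 mM HEPES. They were treated with a 10-point, 3-fold dilution series at 0.1% final DMSO for 40–48 h at 37 °C, then lysed. Total β-catenin was measured by MSD sandwich immunoassay (polyclonal capture, SULFO-TAG mAb detection).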

[8] = Solubility in fasted state simulated intestinal fluid at pH 6.8; format: ADME
Mus musculus [9] = assay: Ex vivo inhibition of TNKS in tumor of athymic nude mouse xenografted with human DLD1 cells assessed as inhibition of super-Topflash reporter gene transcription at 50 mg/kg, po qd administered for 3 days measured 24 hrs post last dose by dual-glo luciferase reporter gene assay relative to control; format: functional; details: DLD-1; procedure, shortened: as §2
[10] = Oral bioavailability in rat at 2 mg/kg; format: ADME, organism-based; details: in vivo
[11] = Inhibition of TNKS in human SW480 cells assessed as accumulation of axin-2 into cytoplasmic foci after 24 hrs by Hoechst dye-based assay; details: SW480, 24 h
[12] = Volume of distribution at steady state in rat at 0.5 mg/kg, iv; format: ADME, organism-based; parameters: dose 0.5 mg/kg, route intravenous; details: in vivo, read-out: Vdss
Procedure, shortened: (§5)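 Male rats received a single intravenous dose of 0.5 mg/kg. Mean clearance, steady-state volume of distribution and half-life were reported.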

[13] = Clearance in rat at 0.5 mg/kg, iv; format: ADME, organism-based; parameters: dose 0.5 mg/kg, route intravenous; details: in vivo; procedure, shortened: as §5
[14] = Half life in rat at 0.5 mg/kg, iv; format: ADME, organism-based; parameters: dose 0.5 mg/kg, route intravenous; details: in vivo; procedure, shortened: as §5
[15] = Intrinsic clearance in rat liver microsomes at 1 uM after 30 mins; format: ADME; details: read-out: CLH
Procedure, shortened: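 Substrate depletion in rat liver microsomes: 0.25 mg protein/mL, 1 mM NADPH and 2 mM MgCl2 in 50 mM potassium phosphate, pH 7.4, prewarmed to 37 °C. Test compound was added to a final 1 μM, and parent loss was measured after 30 min at 37 °C.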

[16] = Half life in CD-1 mouse plasma at 1 uM by LC-MS/MS analysis; format: ADME, cell-free
Procedure, shortened: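 Lithium-heparinized CD-1 mouse plasma was spiked with 1 μM substrate and incubated at 37 °C for 3 h, sampling at 0, 0.167, 1, 2 and 3 h (n = 2). Samples underwent acetonitrile protein precipitation with tolbutamide as internal standard. Analysis was by reversed-phase UPLC-ESI-MS/MS in MRM mode.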

[17] = Half life in rat at 5 mg/kg, iv; format: ADME, organism-based; parameters: dose 5 mg/kg, route intravenous; details: in vivo
[18] = target: T1, Poly [ADP-ribose] polymerase tankyrase-1 (Homo sapiens, UniProt O95271); assay: Inhibition of 6x-His-tagged TNKS1 (unknown origin) after 60 mins
T1 sequence (O95271 whole entry): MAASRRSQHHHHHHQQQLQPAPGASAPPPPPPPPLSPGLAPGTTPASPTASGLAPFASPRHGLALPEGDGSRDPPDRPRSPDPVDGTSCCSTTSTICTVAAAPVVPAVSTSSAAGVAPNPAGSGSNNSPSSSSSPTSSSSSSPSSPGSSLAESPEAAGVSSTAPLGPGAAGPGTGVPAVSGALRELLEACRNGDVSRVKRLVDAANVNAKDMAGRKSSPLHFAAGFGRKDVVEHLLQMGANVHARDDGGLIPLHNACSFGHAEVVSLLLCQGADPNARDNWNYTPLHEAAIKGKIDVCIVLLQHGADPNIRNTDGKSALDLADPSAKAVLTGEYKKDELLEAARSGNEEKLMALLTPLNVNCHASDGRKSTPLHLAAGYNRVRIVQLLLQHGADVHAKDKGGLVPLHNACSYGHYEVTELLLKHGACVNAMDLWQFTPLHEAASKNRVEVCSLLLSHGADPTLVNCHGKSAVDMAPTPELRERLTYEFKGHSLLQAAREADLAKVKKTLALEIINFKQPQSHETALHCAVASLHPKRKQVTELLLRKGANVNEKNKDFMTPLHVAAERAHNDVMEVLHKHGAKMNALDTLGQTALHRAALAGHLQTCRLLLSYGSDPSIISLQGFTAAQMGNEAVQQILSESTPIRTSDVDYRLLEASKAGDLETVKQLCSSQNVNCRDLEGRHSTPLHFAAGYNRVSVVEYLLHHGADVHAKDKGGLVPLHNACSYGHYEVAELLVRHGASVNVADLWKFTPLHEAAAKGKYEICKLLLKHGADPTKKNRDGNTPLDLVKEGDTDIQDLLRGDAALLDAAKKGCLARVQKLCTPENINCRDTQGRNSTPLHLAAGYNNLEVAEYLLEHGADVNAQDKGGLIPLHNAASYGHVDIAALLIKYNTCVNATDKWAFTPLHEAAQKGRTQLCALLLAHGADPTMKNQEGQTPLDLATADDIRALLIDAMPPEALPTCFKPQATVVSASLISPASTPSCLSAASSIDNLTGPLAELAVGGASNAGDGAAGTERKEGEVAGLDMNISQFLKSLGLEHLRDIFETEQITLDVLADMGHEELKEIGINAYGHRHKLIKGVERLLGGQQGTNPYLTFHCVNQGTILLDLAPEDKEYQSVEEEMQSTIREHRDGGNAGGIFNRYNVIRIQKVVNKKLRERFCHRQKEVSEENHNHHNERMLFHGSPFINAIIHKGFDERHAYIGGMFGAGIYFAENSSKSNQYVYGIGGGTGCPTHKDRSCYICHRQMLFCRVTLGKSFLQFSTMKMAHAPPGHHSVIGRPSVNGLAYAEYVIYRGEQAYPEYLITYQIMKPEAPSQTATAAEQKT

[19] = Volume of distribution at steady state in rat at 5 mg/kg, iv; format: ADME, organism-based; parameters: dose 5 mg/kg, route intravenous; details: in vivo, read-out: Vdss
Rattus norvegicus [20] = assay: AUC (infinity) in rat at 5 mg/kg, iv; format: ADME, organism-based, Plasma; parameters: time infinity, dose 5 mg/kg, route intravenous; details: in vivo
Rattus norvegicus [21] = assay: Clearance in rat at 5 mg/kg, iv; format: ADME, organism-based; parameters: dose 5 mg/kg, route intravenous; details: in vivo
SW480 = assay: as §3; format: cell-based; details: dose or concentration not given here; procedure, shortened: as §4

Row | AUC(0-inf) [1] [µM·h] | Cmax [2] [µM] | Tmax [3] [h] | IC50 [4] [nM] | fraction unbound at 5 h, 5 µM [6] | Cp(f) (Plasma) [µM] | IC50 [7] [nM] | solubility [8] [µg/mL] | bioavailability [10] [%] | EC50 [11] [nM] | Vd [12] [L/kg] | clearance [13] [mL/min/kg] | half-life [14] [h] | half-life at 1 µM [16] [h] | IC50 [18] [nM] | Structure (SMILES) | inhibition in vivo at 10 mg/kg (Mus musculus [5]) [%] | inhibition in vivo at 50 mg/kg (Mus musculus [9]) [%] | further results
1 | 49.5 | 18.7 | 0.58 | 0.6 | 0.017 | 0.013 | 4 | 7 (≈ 14.7 µM) | 13 | 3.9 | 0.7 | 13.8 | 1.8 |  |  | O=C(CCSc1nc2ccccc2c(=O)[nH]1)N[C@H]1CC[C@H](c2nnc(-c3ccccc3)o2)CC1 | 51 | 58 | microsomal CLint at 1 µM [15]: 57 µL/min/mg
2 | 141 | 24.2 | 1.5 | 0.3 | 0.006 | 0.009 | 1.9 |  | 21 | 4 | 0.32 | 2 | 2.8 |  |  | N#Cc1ccc(O[C@H]2CC[C@H](NC(=O)CCSc3nc4ccccc4c(=O)[nH]3)CC2)cc1 | 70 | 79 | 
3 |  |  |  |  |  |  | 160 | 6.6 (≈ 14.9 µM) |  |  |  |  |  | 0.667 | 10 | COc1ccccc1NC(=O)c1ccc(NC(=O)CCc2nc3ccccc3c(=O)[nH]2)cc1 |  |  | half-life [17]: 0.37 h; Vd [19]: 4.69 L/kg; AUC (Rattus norvegicus [20]): 0.11 µM·h; CL (Rattus norvegicus [21]): 182 mL/min/kg
4 |  |  |  |  |  |  |  |  |  |  |  |  |  | > 16.7 | 400 | Cn1nc(-c2ccc(NC(=O)CCc3nc4ccccc4c(=O)[nH]3)cc2)c2ccccc21 |  |  | inhibition (SW480): > 50%
